M1 antagonist = M1 muscarinic receptor (rat) antagonism; AID 628; CHO-M1 cells, Fluo-4 calcium, ACh EC80 antagonist mode; hits give low values; B-score at 10 µM; 64,000 compounds, 3.4% hits;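 active means calcium fluorescence response, raw or row-and-column corrected B-score, differing from the plate sample mean either way at a set confidence level, mostly lower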
HEK293 NFkB inh = lowers PMA/ionomycin-induced NF-kB signal in HEK293 cells; AID 465; 62,000 compounds, 0.21% hits; HEK-293 NF-kB luciferase reporter, luminescence; inhibition, % at 3 µM;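 active means inhibition above the mean of all tested compounds plus 3 SD, cut at about 40% in these data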;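 further: 0% = stimulated DMSO wells and 100% = 10 µM reference inhibitor 5653914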
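Signal: luciferase luminescence; Material: HEK-293 cells with stable firefly luciferase reporter driven by four HIV NF-kB elements; Probe or stimulus: PMA with ionomycin; Replication: tested once; Times: 1 h compound pretreatment, then 16 h stimulation at 37 °C, 5% CO2; Benchmarks: DMSO and 10 µM reference inhibitor; Evaluation: per-plate % inhibition versus controls.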
M1 agonist = agonists of M1 muscarinic receptor; CHO-M1 cells, Fluo-4 calcium fluorescence, agonist mode; hits give high values; B-score at 10 µM; 64,000 compounds, 3% hits; AID 626;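 active means fluorescence rise, raw or as B-score row- and column-corrected plate score, outside the 99.7% band of its plate's samples, either direction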
JNK3 inh = blocks human JNK3 kinase activity; 60,000 compounds, 0.61% hits; purified JNK3 kinase activity, HTS; P53779; inhibition, % at 8 µM; AID 746; in the data active means inhibition above about 17%;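 further: 0% = DMSO and 100% = reference inhibitor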
Target sequence (P53779 whole entry, looked up): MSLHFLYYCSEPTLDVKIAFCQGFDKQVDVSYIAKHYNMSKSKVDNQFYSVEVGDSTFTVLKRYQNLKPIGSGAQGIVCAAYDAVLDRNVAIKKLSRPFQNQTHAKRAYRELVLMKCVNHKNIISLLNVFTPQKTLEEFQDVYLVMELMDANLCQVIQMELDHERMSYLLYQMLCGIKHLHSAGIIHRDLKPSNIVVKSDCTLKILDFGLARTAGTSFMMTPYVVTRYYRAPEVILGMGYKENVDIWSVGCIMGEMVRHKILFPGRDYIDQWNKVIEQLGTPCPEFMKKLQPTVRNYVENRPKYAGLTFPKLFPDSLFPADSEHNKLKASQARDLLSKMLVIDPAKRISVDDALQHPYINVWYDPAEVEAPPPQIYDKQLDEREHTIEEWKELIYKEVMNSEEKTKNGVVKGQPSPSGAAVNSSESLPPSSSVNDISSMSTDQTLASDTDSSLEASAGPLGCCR
HER2 expr 66K = inhibitors of human Her2 kinase expression | P04626 | SKBR-3 HER2 protein level, AlphaScreen, 18-24 h; hits give low values | HER2 level % of control, % at 10 µM | 65,000 compounds, 0.69% hits;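 active means HER2 level under 5% of the carrier-only control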;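 further: 100% = DMSO carrier and 0% = 500 nM PU-H71 HSP90 inhibitor; lower value means stronger loss of Her2 protein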
BAP1 block = blocks human BAP1 ubiquitin-AMC hydrolysis. calls only at 20 µM. Q92560. recombinant BAP1, Ub-AMC hydrolysis fluorescence kinetic; hits give low values. 72,000 compounds, 0.48% hits;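 active means activity remaining at or below 50% of control, provided the compound also passes the data quality filters; inactive means the rest, including low values that fail the filters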;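 further: 100% = DMSO wells rate and 0% = substrate alone blank rate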
M1 antag confirm = confirmation of rat M1 muscarinic receptor antagonists | shares compounds with M1 antagonist | CHO-M1 cells, Fluo-4 calcium, ACh EC80 antagonism; hits give low values | calcium response (max-min fluorescence) at 10 µM | 1,700 compounds, 43% hits | AID 677;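 active means calcium response below the same-plate mean of wells given acetylcholine alone at its 80%-effect dose, minus 3 SD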;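 further: raw fluorescence intensity difference in arbitrary instrument units and not normalized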
mGluR4 antag = mGluR4 (human) activity, M1 antagonist secondary assay; shares compounds with M1 antagonist; CHO-mGluR4 calcium flux, Fluo-4 fluorescence, glutamate EC80; hits give low values; fluorescence response (max-min) at 10 µM; 1,700 compounds, 0.9% hits; AID 678;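 active means fluorescence response below the plate's average for near-maximal glutamate wells, less 3 SD of those wells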;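 further: raw unnormalized fluorescence span taken in the window right after glutamate addition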
* marks the source's active call; other numbers are inactive results; i = inactive; · = no result given. Most compounds without a hit are left out; they make up all but 6.6% or so of the library.

SMILES | M1 antagonist | HEK293 NFkB inh | M1 agonist | JNK3 inh | HER2 expr 66K | BAP1 block | M1 antag confirm | mGluR4 antag
COc1cccc(-c2nnc(NC(=O)Nc3cccc(Cl)c3)s2)c1 | · | · | · | · | · | i | · | ·
c1ccc(-c2nnc3sc(-c4ccncc4)nn23)cc1 | -0.0129 | 7.0 | 0.505 | 1.8 | 119.4 | i | · | ·
CCn1cnc2sc(C(=O)N3CCN(Cc4ccc5c(c4)OCO5)CC3)c(C)c2c1=O | 0.401 | 15.7 | 0.31 | 1.5 | 100.7 | i | · | ·
CCC(Sc1nc(C)cc(=O)[nH]1)C(=O)Nc1nnc(C)s1 (configuration not stated) | -2.46* | 10.4 | -0.282 | -2.7 | 99.8 | i | 522 | 184
Cc1nc2ccc(Cc3ccc4nc(C)n(-c5ccc(O)cc5)c(=O)c4c3)cc2c(=O)n1-c1ccc(O)cc1 | · | · | · | · | · | i | · | ·
OC(CCN1CCCC1)(c1ccccc1)C1CCCCC1 (configuration not stated) | -16.2* | · | -0.405 | -7.1 | 83.2 | i | 17.5* | 268
CCN(CCNC(=O)C1CCN(c2nnc(-n3cccc3)s2)CC1)c1ccccc1 | -0.826* | 16.6 | -0.426 | -9.1 | 89.7 | i | 630 | 192
COC(=O)C1=C2SC(C)C(=O)N2C(N)=C(C#N)C1c1ccc(OC)c(OC)c1 (configuration not stated) | 0.422 | 22.4 | -0.742 | 0.3 | 103.1 | i | · | ·
N=c1n(CCN2CCCCC2)c2ccccc2n1CC(=O)c1ccco1 | · | · | · | · | · | i | · | ·
CCOC(=O)Cc1csc(NC(=O)COc2ccccc2)n1 | -1.02 | 16.0 | -1.4 | 5.1 | 129.5 | i | · | ·
C=CCC(O)(CCN1CCCCC1)c1ccccc1 (configuration not stated) | -8.04* | 7.0 | 0.416 | -1.2 | 119.9 | i | 97.4* | 230
COc1cc(C(=S)N2CCCC2)cc(Cl)c1O | -2.02* | 11.0 | -0.0105 | -0.8 | 134.7 | i | 685 | 246
CCCCCCOC(=O)C(C#N)c1nc2ccccc2nc1N1CCOCC1 (configuration not stated) | -0.000745 | 12.9 | 0.184 | -2.6 | 65.0 | i | · | ·
CCN1CCc2c(C#N)c(N3CCOCC3)nc(NCc3ccccc3)c2C1 | -2.18* | · | -1.98 | 4.7 | 57.2 | i | 572 | 195
COc1ccc(C(=O)Oc2ccc(C)nc2)cc1[N+](=O)[O-] | · | · | · | · | · | i | · | ·
CC(C)=CC/C=C1\CCC(C(=O)O)C(C(=O)O)C1 (configuration not stated) | -13.8* | 13.1 | -0.14 | -1.4 | 136.8 | i | 671 | 227
OC(CCN1CCCCC1)(c1ccccc1)c1ccccc1 | -12.3* | · | 1.91 | -1.9 | 98.7 | i | 22.6* | 244
CNC(=O)C1C2C=CC3(O2)C1C(=O)N(C1CC1)C3C(=O)NCc1ccc(OC)cc1 (configuration not stated) | -2.08* | 3.1 | -0.572 | · | 127.5 | i | 679 | 243
CCN(CC)CCn1c(OC)cc(=O)[nH]c1=O | -2.42* | 21.7 | -0.0505 | -1.6 | 140.1 | i | 670 | 208
CN(C)CCCN1c2ccccc2Sc2ccc(C(F)(F)F)cc21 | -15.4* | · | -0.942 | -14.5 | 108.3 | i | 24.3* | 273
CC(C)N1C(=O)C2ON(c3ccccc3)C(c3cccs3)C2C1=O (configuration not stated) | -3.77* | 7.1 | -0.0552 | 4.8 | 139.2 | i | 542 | 243
CS(=O)(=O)N1CCN(c2ccccc2NC(=O)c2ccc(Cl)cc2)CC1 | 0.0168 | 12.9 | -0.261 | -4.4 | 62.8 | i | · | ·
COc1ccc(-c2nc3n(n2)C(c2ccccc2Cl)C(C(N)=O)=C(C)N3)cc1 (configuration not stated) | -2.97* | 8.4 | 0.341 | -0.2 | 116.2 | i | 626 | 245
Cc1nc(NC2=NCN(CCCN3CCOCC3)CN2)nc2c(C)cccc12 | -7.41* | 5.2 | -1.56 | -4.1 | 42.9 | i | 47.6* | 198
CCCCOc1ccc(S(=O)(=O)n2c(C)nc3ccccc32)cc1 | -3.5* | 16.3 | -1.03 | -10.0 | 99.3 | i | 584 | 242
SMILES | M1 antagonist | HEK293 NFkB inh | M1 agonist | JNK3 inh | HER2 expr 66K | BAP1 block | M1 antag confirm | mGluR4 antag
O=C(Nc1sc2c(c1C(=O)Nc1ccc(Cl)cc1)CCCCC2)c1cccs1 | · | · | · | · | · | i | · | ·
CCOc1ccc(S(=O)(=O)n2c(C)nc3ccccc32)cc1 | -2.57* | 10.0 | -0.0734 | 4.3 | 91.3 | i | 202* | 243
CS(=O)(=O)N(CC(=O)N1CCOCC1)Cc1ccc(Cl)cc1 | 1.63 | 22.3 | -0.823 | 6.8 | 115.6 | i | · | ·
CC(=O)N1c2ccc(N)cc2C(C)(c2ccccc2)CC1(C)C (configuration not stated) | · | · | · | · | · | i | · | ·
c1ccc(CN2CCN(CCN3CCn4c3nc3ccccc34)CC2)cc1 | -2.05* | 4.1 | 0.133 | -5.1 | 110.2 | i | 566* | 252
COc1ccc(-c2noc(CSc3nc4ccccc4c(=O)n3-c3ccccc3)n2)cc1OC | -3.93* | 11.6 | 0.00521 | -2.5 | 84.2 | · | 671 | 235
Cc1cc2nc(NC3=NCN(CCCN4CCOCC4)CN3)nc(C)c2cc1C | -13.8* | 7.7 | 0.368 | 1.7 | 105.8 | i | 21.9* | 189
CN1CCN(C(=O)CN(Cc2ccc(Cl)cc2)S(C)(=O)=O)CC1 | -2.52* | 22.5 | 0.585 | 2.3 | 115.3 | i | 538 | 211
CCCS(=O)(=O)N1CCCC(C(=O)N2CCC(Cc3ccccc3)CC2)C1 (configuration not stated) | -5.2* | 8.5 | -0.389 | -2.1 | 123.1 | i | 577 | 260
COc1ccc2nc(NC(=O)c3ccc(S(=O)(=O)N4CCc5ccccc54)cc3)sc2c1 | · | · | · | · | · | i | · | ·
COc1ccc(S(=O)(=O)N2CCCC2C(=O)Nc2nnc(-c3cccnc3)s2)cc1 (configuration not stated) | -1.95* | 8.7 | -0.564 | -13.4 | 104.0 | · | 583 | 270
Clc1ccc(-c2onc3ccc(I)cc23)cc1 | · | · | · | · | · | i | · | ·
N#Cc1cc(Nc2ccc(Cc3ccncc3)cc2)c([N+](=O)[O-])cc1C#N | · | · | · | · | · | i | · | ·
Cc1cn(CO)c(=O)n(CO)c1=O | · | · | · | · | · | i | · | ·
COCCCn1c(=S)[nH]c2ccc(N3CCOCC3)cc2c1=O | -10.6* | 10.7 | -0.33 | · | 98.3 | i | 656 | 237
CN(C)CCCOC(=O)Cc1ccc(Cl)cc1 | -2.28* | 16.6 | 0.0461 | -6.0 | 95.3 | i | 463 | 198
O=C(c1ccco1)N1CCN(S(=O)(=O)c2ccc3c(c2)CCN3C(=O)C2CC2)CC1 | -2.42* | 4.9 | -1.2 | -4.3 | 124.8 | i | 633 | 242
